Results gathered from unrelated publications.
Lines come from different studies, so protocols differ.
Target: Serine/threonine-protein kinase PAK 3 (PAK3, Homo sapiens, UniProt O75914)

| SMILES | assay | conditions | remaining binding [%] |
| --- | --- | --- | --- |
| Cc1cnc(Nc2ccc(C(=O)N3CCC(N4CCCC4)CC3)cc2)nc1-c1cc2ccccc2s1 | binding, competition with immobilised ligand | 1 µM | 23 |
| CSc1cccnc1N1CCN(Cc2nc3ccccc3[nH]2)CC1 | cell-free assay, competition with immobilised ligand | 1 µM | 87 |
| FC(F)(F)Oc1cccc(-c2cnc3ccc(-c4ccncc4)nn23)c1 | cell-free assay, competition with immobilised ligand | 5 µM | 100 |
| CC(=O)Nc1c(C(C)=O)c(=O)n(C)c2nc(-c3ccc(Cl)cc3Cl)c(-c3ccc(Cl)cc3)cc12 | cell-free assay, competition with immobilised ligand | 1 µM | 100 |
| Nc1ncc2c(n1)-c1c([nH]c3ccc(C#CC4CC4)cc13)CCCC2 | binding, competition with immobilised ligand | 1 µM | 90 |
| COc1ccnn2ncc(-c3ccnc(N(C)C)n3)c12 | binding | 1 µM | 100 |
| CN([C@@H]1CCc2c(CC(=O)O)c3ccccc3n2C1)S(=O)(=O)c1ccc(F)cc1 | cell-free assay, competition with immobilised ligand | 1 µM | 98 |
| C[C@@H]1CCN(c2nccc(-c3cnn4ncccc34)n2)C1 | binding | 1 µM | 85 |
| CNC(=O)[C@@H]1CC[C@@H](n2c(-c3ccc4cnccc4c3)nc3ccc(C(=O)NCc4cccc(C(N)=O)c4)cc32)C1 | binding, competition with immobilised ligand | 1 µM | 95 |
| c1cnn2ncc(-c3ccnc(N4CCC45COC5)n3)c2c1 | binding | 1 µM | 88 |
| COc1ncc2cc3ccccc3nc2c1C#N | cell-free assay, competition with immobilised ligand | 5 µM | 100 |
| O=C(NCC1CCOCC1)c1n[nH]cc1NC(=O)c1c(F)cccc1F | binding, competition with immobilised ligand | 1 µM | 100 |
| CCN1CCN(Cc2ccc(C(=O)Nc3ccc(C)c(Oc4ccc5c(c4)CC(=O)N5)c3)cc2C(F)(F)F)CC1 | binding, competition with immobilised ligand | 1 µM | 98 |
| COc1ccc2c(c1)O[C@H](c1ccc(OC)c(OC)c1)C[C@@H]2NC(=O)C1(c2ccc3c(c2)OC(F)(F)O3)CC1 | cell-free assay, competition with immobilised ligand | 1 µM | 100 |
| CN(CCCC(F)(F)F)c1nccc(-c2cnn3ncccc23)n1 | binding | 1 µM | 100 |
| O=C(Nc1ccc(Oc2ccc(F)cc2)cc1)N1CCc2ncccc2[C@H]1c1ccc(F)cc1 | cell-free assay, competition with immobilised ligand | 1 µM | 100 |
| CN(C)c1nccc(-c2cnc3ncccn23)n1 | binding | 1 µM | 100 |
| O=C(NCCCN1CCOCC1)c1ccc(Nc2ncc(Cl)c(-c3ccc(Cl)s3)n2)cc1 | binding, competition with immobilised ligand | 1 µM | 77 |
| CC1CCCN1c1nccc(-c2cnn3ncccc23)n1 (stereo not drawn) | binding | 1 µM | 100 |
| CS(=O)(=O)NCC[C@H](NC(=O)c1cncc2c1cnn2-c1ccc(F)cc1)c1ccnc(S(C)(=O)=O)c1 | cell-free assay, competition with immobilised ligand | 1 µM | 100 |
| O=C(NCCCN1CCOCC1)c1ccc(Nc2nccc(-c3cc4ccccc4s3)n2)cc1 | binding, competition with immobilised ligand | 1 µM | 71 |
